{"source": "ChEMBL document CHEMBL5154715", "about": "“Phenolic Lipids Derived from Cashew Nut Shell Liquid to Treat Metabolic Diseases” (J Med Chem, 2022)", "key": {"[1]": {"assay": "Apparent oral clearance in C57BL/6 mouse at 40 mg/kg, ip […] by LC-MS/MS analysis", "format": "ADME, organism-based", "settings": "in vivo"}, "[2]": {"assay": "Cmax in C57BL/6 mouse at 100 mg/kg, po measured upto 24 hrs by LC-MS/MS analysis", "format": "ADME, organism-based", "parameters": "time < 24 hrs, dose 100 mg/kg, route po", "settings": "in vivo", "procedure,_shortened": "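Single oral dose given in peanut butter pellets to WT male C57Bl/6 mice acclimated 7 days to drug-free pellets; n = 4 per time point. Saphenous blood at 0.25–2 h, terminal collection at 4–38 h. Plasma extracted with methanol containing internal standard, LC-MS/MS with negative-ion ESI MRM. Parameters reported as mean ± SEM; Frel is oral vs IP.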"}}}
{"smiles": "CCCCCCCCCCCCCCCc1cccc(OC(C)(C)C(=O)O)c1", "values": [{"measurement": "CL/F", "setting": "[1]", "value": 0.89, "unit": "mL/min/kg"}, {"measurement": "Cmax", "setting": "[2]", "value": 76, "unit": "µg/mL"}]}
